The results in this text go back to ChEMBL document CHEMBL1148736, “N-Acylthiadiazolines, a new class of liver X receptor agonists with selectivity for LXRbeta” (J Med Chem, 2007).

Data set [1] concerns the target T1, Oxysterols receptor LXR-alpha (Homo sapiens, UniProt Q13133).
T1 sequence (Q13133 whole entry): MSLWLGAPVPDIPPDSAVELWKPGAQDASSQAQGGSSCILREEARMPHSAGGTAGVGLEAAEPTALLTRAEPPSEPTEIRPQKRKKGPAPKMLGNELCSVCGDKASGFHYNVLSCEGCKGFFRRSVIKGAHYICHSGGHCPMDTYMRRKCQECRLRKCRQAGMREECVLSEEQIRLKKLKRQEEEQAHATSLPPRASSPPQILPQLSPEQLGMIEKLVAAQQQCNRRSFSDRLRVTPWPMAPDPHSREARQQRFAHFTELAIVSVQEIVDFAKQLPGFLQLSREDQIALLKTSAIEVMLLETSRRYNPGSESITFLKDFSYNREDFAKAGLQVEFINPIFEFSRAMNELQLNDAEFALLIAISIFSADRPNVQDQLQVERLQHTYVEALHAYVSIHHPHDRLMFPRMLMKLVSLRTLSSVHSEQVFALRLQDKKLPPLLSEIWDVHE
Kind of data set: Activity at human LXRalpha by Gal4 transactivation assay. In outline: (§1)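 GAL4 DBD fused to hLXRα or hLXRβ LBD in pcDNA3, co-transfected into HepG2 with luciferase reporter. Cells in DMEM with 10% lipoprotein-deficient FBS, 7.5 µM lovastatin, 100 µM mevalonic acid. Ligand added 24 h post-transfection as 11-point curves from 10 µM; luciferase read after 16 h. Run in quadruplicate. %E = max fold induction vs max fold induction of reference dual agonist in same experiment.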

For data set [2], the target named is T2, Oxysterols receptor LXR-alpha (Homo sapiens) (UniProt Q13133).
T2 sequence (whole entry): T1 sequence (Q13133 whole entry)
Kind of data set: Displacement of [3H]T-0901317 from GAL-linked human LXRalpha expressed in THP1 cells at 20 uM by SPA relative to GW-3965. Format: cell-based. To be noted: THP-1. In outline:
(§2)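 Scintillation proximity displacement with His-tagged hLXRα or hLXRβ LBD (200 ng/well) and 30 nM [3H]T0901317. Beads 0.2 mg/well in phosphate buffer with EDTA, NaCl, DTT, CHAPS, 10% glycerol. 12-point curves from 20 µM; shaken 3 h at room temperature. No-competitor wells = 100% binding; nonspecific binding without protein. Efficacy = maximal displacement relative to reference dual agonist.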

The nature of data set [3]: Cmax in C57BL/6 mouse at 5 mg/kg, iv. Format: ADME, organism-based. On the set-up: dose 5 mg/kg, route intravenous. The following applies: in vivo. In outline: (§3)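 Mouse PK study, IV and PO; compound formulated at 2.5 mg/mL in PEG300/Tween 80 (4:1). IV dose 5 mpk (AUC, Cmax, clearance, Vss); oral dose 20 mpk (AUC, Cmax, bioavailability, t1/2).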
The test system of data set [4] is Macrophage. Kind of data set: Induction of ABCA1 gene expression in LXRalpha and LXRbeta deficient mouse macrophages. Type of data set: functional, cell-based. In outline:
(§4)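 Thioglycollate-elicited peritoneal macrophages from LXR-null mice, plated 24 h. Treated as for THP-1 without PMA: 2% lipoprotein-deficient serum medium, compound in DMSO for 24 h. ABCA1 mRNA by TaqMan qRT-PCR with 36B4 control, fold vs DMSO. Two concentrations used.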

The target in data set [5] is T3, Oxysterols receptor LXR-beta (Homo sapiens) (UniProt P55055).
T3 sequence (whole entry): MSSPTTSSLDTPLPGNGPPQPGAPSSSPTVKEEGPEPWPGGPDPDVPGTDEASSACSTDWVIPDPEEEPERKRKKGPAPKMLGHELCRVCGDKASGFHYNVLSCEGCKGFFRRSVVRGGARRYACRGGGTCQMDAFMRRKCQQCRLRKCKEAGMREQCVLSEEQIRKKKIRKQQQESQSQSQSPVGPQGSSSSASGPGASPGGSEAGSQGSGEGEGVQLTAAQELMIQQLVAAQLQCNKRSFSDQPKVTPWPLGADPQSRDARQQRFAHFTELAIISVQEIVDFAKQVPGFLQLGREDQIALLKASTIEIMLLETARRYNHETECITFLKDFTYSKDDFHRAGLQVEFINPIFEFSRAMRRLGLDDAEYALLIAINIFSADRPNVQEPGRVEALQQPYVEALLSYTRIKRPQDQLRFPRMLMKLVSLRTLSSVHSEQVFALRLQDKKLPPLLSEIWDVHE
Kind of data set: Agonist activity at GAL-linked human LXRbeta expressed in THP1 cells assessed as stimulation of co-activator recruitment by FRET assay relative to GW-3965. Type of data set: functional. In outline:
(§5)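 Cell-free TR-FRET coactivator recruitment: 20 nM His-tagged hLXRα or hLXRβ, 300 nM biotinylated SRC-1 peptide, Eu-anti-His antibody, APC-streptavidin. 12-point curves from 20 µM; 1 h at 37 °C. Duplicate. %E = maximal coactivator recruitment relative to reference dual agonist in same experiment.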

Data set [6] addresses T1, Oxysterols receptor LXR-alpha. Description: Agonist activity at GAL-linked human LXRalpha expressed in THP1 cells assessed as stimulation of coactivator recruitment by FRET assay. Type of data set: functional. Put shortly:
as §5

For data set [7], the system named is Liver. Kind of data set: Effect on ABCA1 gene expression in C57BL/6 mouse liver. Type of data set: functional, tissue-based. In outline:
(§6)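 Male C57BL/6 mice, 10 weeks old, chow-fed, gavaged daily with vehicle or compound (20–200 mpk) for 3 days. Fasted overnight before the last dose; killed 3 h later. Tissue RNA analysed by TaqMan qRT-PCR.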

Data set [8] deals with Macrophage. Description: Induction of ABCA1 gene expression in LXRalpha deficient mouse macrophages. Format: functional, cell-based. Put shortly:
as §4

The test system of the next data set is THP-1. Description: Increase in ABCA1 gene expression in THP1 cells at 10 uM relative to GW-3965. Type of data set: functional, Homo sapiens. Put shortly:
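THP-1 cells differentiated with 40 ng/mL PMA for 1 day, then switched to RPMI with 2% lipoprotein-deficient FBS. Compound added 6 h later at 1 or 10 µM in DMSO, incubated 24 h. ABCA1 mRNA by one-step TaqMan qRT-PCR, triplicate, multiplexed with 36B4; fold induction vs DMSO, expressed relative to reference dual agonist.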

The nature of data set [9]: Bioavailability in C57BL/6 mouse at 20 mg/kg, po. Type of data set: ADME, organism-based. To be noted: in vivo. In outline:
as §3

Data set [10] has as its system Liver. Description: Effect on SREBP1c gene expression in C57BL/6 mouse liver. Format: functional, tissue-based. Put shortly:
as §6

The target in data set [11] is T2, Oxysterols receptor LXR-alpha (Homo sapiens). Description: Activity at human LXRalpha by Gal4 transactivation assay relative to GW-3965. In outline:
as §1

The target in data set [12] is T3, Oxysterols receptor LXR-beta (Homo sapiens). Description: Displacement of [3H]T-0901317 from GAL-linked human LXRbeta expressed in THP1 cells at 20 uM by SPA relative to GW-3965. To be noted: THP-1. Format: cell-based. In outline:
as §2
A general note: In a radioligand displacement assay an active substance lowers the binding of a labelled ligand.

Data set [13] deals with Peroxisome proliferator-activated receptor (Homo sapiens) (UniProt P37231+Q07869+Q03181). Kind of data set: Activity at PPAR by cell based assay.
The nature of data set [14]: Volume of distribution at steady state in C57BL/6 mouse at 5 mg/kg, iv. Details: dose 5 mg/kg, route intravenous. Format: ADME, organism-based. To be noted: in vivo, read-out: Vss. In outline: as §3

The source made the active and inactive calls. The rule behind the calls is not given here.

Broadly, the EC50 is the concentration that produces a half-maximal response. The Cmax is the maximum level reached in the sampled fluid or tissue. What is called bioavailability is dose-corrected exposure relative to a reference, in per cent. Low readings indicate little systemic uptake, high ones much systemic uptake. As for `COc1cccc(C2SC(c3ccc(Cl)cc3)=NN2C(=O)c2c(F)cc(F)cc2F)c1OC` (racemic), the EC50 amounted to 608 nM in data set [1] and 2300 nM in data set [6]. In addition, the Efficacy in data set [2] came out at 52%; in data set [5], 99%; in data set [11], 19%; in data set [12], 100%. For the same compound, the Cmax in data set [3] was found to be 20.4 µM. The result (in the data set with Macrophage [4]; in the data set with Liver [7]; with Liver [10]; in data set [13]) was inactive. In the data set with Macrophage [8], the outcome was Active. This compound yielded an Activity in the data set on THP-1 of 59%. Besides, in data set [9], the bioavailability turned out to be 28%. Besides, in [14], the Vd came to 1.65 L/kg.
